Experimental findings from ChEMBL document CHEMBL1153823, “Design, synthesis, and biological evaluation of new 5-HT4 receptor agonists: application as amyloid cascade modulators and potential therapeutic utility in Alzheimer's disease” (J Med Chem, 2009) are described below.

Calls of active or inactive are those of the source. The rule behind the calls is not given here.

For assay [1], the target named is T1, 5-hydroxytryptamine receptor 4 (Homo sapiens, UniProt Q13639). Nature of the assay: Agonist activity at human 5HT4 isoform E receptor expressed in rat C6 cells assessed as cAMP accumulation at 10 nM by radio-immunoassay relative to 5HT. The assay is classed as functional, cell-based. The procedure, abridged: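 C6 glial cells stably transfected with h5-HT4(e)R, grown to confluence, serum-free 4 h, then preincubated 15 min in serum-free medium with 5 mM theophylline and 10 µM pargyline. […] Stopped with ice-cold perchloric acid; cAMP by radioimmunoassay; response normalized to 5-HT maximum.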
(Changes in cAMP serve as a functional read-out for many G protein-coupled receptors.)

The target of assay [2] is T1, 5-hydroxytryptamine receptor 4. Put plainly: Displacement of [3H]GR-113808 from human 5HT4 isoform E receptor expressed in rat C6 cells at 10 nM by liquid scintillation counting. Format: cell-based.
Assay [3] shares this target. Put plainly: Agonist activity at human 5HT4 isoform E receptor expressed in rat C6 cells assessed as cAMP accumulation by radio-immunoassay relative to 5HT. The assay is classed as functional, cell-based. The procedure, abridged:
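C6 glial cells stably transfected with h5-HT4(e)R, grown to confluence, serum-free 4 h, then preincubated 15 min in serum-free medium with 5 mM theophylline and 10 µM pargyline.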

For assay [4] the target is unchanged. Nature of the assay: Displacement of [3H]GR-113808 from human 5HT4 isoform E receptor expressed in rat C6 cells by liquid scintillation counting. The assay is classed as cell-based.
The test system of assay [5] is Mus musculus. Nature of the assay: Increase in sAPPalpha levels in C57BL/6J mouse brain hippocampus at 5 mg/kg, sc after 90 mins by Western blot. Format: functional, organism-based. Further details: dose 5 mg/kg. The procedure, abridged:
(§1)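 Male C57BL/6j mice, 8 weeks, 23–27 g, 7–9 per group, single subcutaneous dose 5 mg/kg in 0.9% NaCl (saline controls 5 mL/kg). Killed 90 min later. Hippocampus and cortex sonicated in Tris/NaCl with protease inhibitors, spun 100000g 45 min. sAPPα immunoblot, normalized to β-actin densitometry, expressed as % of saline controls. One-way ANOVA with PLSD.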
On the technique in general: A western blot detects proteins with antibodies after separation by electrophoresis.

Assay [6] is described as follows: Inhibition of amyloid beta (25-35) polymerization assessed as inhibition of fibril formation by UV-visible measurement. The procedure, abridged: (§2)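 Aβ25-35 (100 µM final) with agonist (10 µM final, added in MeOH) in 10 mM phosphate buffer pH 7.2, prepared at 4 °C. UV-visible spectra 190–600 nm at 15 °C read after 6 h; agonist-alone spectra subtracted, Aβ-alone control run in parallel. At least three independent measurements. IC50 obtained by least-squares sigmoidal fit, for agonists at least as active as curcumin.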

Assay [7] can be described thus: Inhibition of amyloid beta (25-35) polymerization assessed as inhibition of fibril formation at 10 uM by UV-visible measurement. The procedure, abridged:
as §2

Assay [8] has as its system Mus musculus. Put plainly: Increase in sAPPalpha levels in C57BL/6J mouse brain cortex at 5 mg/kg, sc after 90 mins by Western blot. The assay is classed as functional, organism-based. Further details: dose 5 mg/kg. The procedure, abridged: as §1

T1 sequence (Q13639 whole entry, canonical isoform): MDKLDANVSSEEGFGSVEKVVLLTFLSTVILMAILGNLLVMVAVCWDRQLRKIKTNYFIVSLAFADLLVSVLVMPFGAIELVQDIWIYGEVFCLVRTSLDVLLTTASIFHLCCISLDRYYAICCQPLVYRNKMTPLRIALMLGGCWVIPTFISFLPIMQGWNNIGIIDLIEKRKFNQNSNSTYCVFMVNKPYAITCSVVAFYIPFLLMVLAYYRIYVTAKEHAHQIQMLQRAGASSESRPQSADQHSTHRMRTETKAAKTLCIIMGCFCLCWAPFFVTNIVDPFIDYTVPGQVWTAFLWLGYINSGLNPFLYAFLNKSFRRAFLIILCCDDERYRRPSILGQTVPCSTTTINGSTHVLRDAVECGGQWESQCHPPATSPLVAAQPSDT

Consider `COc1cc(N)c(Cl)cc1C(=O)OCCN1CCC(CNC(=O)CC(C)(C)C)CC1`, for which the Emax in assay [1] was determined as 10%. Further, in assay [2], the Activity amounted to 10%.
On to `COc1cc(N)c(Cl)cc1C(=O)OCCN1CCC(CNC(=O)c2ccc(C)nc2O)CC1`, for which, in assay [1], the Emax is 10%. This compound also gave an Activity in assay [2] of 10%.
Consider `COc1ccc(OC)c(CC(=O)NCC2CCN(CCOC(=O)c3cc(Cl)c(N)cc3OC)CC2)c1`, for which the Emax in assay [1] is 10%. The Activity in assay [2] is 40%.
The matching figures for `COc1cc(N)c(Cl)cc1C(=O)OCCN1CCCCC1`: 45% and 40%.
The matching figures for `CCCC(=O)NCC1CCN(CCOC(=O)c2cc(Cl)c(N)cc2OC)CC1`: less than 10% and 20%.
Take `COc1cc(N)c(Cl)cc1C(=O)OCCN1CCC(CNC(=O)CCCNS(=O)(=O)c2ccc(-c3ccccc3)cc2)CC1`: in assay [1], the Emax is less than 10%. The same compound showed an Activity in assay [2] of 10%.
The matching figures for `COc1cc(N)c(Cl)cc1C(=O)OCCN1CCC(CNC(=O)CCc2cccs2)CC1`: 30% and 30%.
Regarding `CCCC(=O)NC1CCN(CCOC(=O)c2cc(Cl)c(N)cc2OC)CC1`, the Activity in assay [2] turned out to be 0%.
`COc1cc(N)c(Cl)cc1C(=O)OCCN1CCC(CNC(=O)c2ccccc2F)CC1`: the Emax in assay [1] turned out to be 0%. Besides, the Activity in assay [2] is 20%.
The matching figures for `COc1cc(N)c(Cl)cc1C(=O)OCCN1CCC(CNC(=O)c2ccsc2)CC1`: 0% and 10%.
For the compound `COc1cc(N)c(Cl)cc1C(=O)OCCN1CCC(NC(=O)c2ccc([N+](=O)[O-])o2)CC1`, in assay [2], the Activity was less than 10%.
Consider `COc1cc(N)c(Cl)cc1C(=O)OCCN1CCC(CNC(=O)Cc2ccccc2Cl)CC1`, for which the Emax in assay [1] was found to be 20%. The Activity in assay [2] was more than 50%.
`COc1cc(N)c(Cl)cc1C(=O)OCCN1CCC(NC(=O)Cc2ccc([N+](=O)[O-])cc2)CC1`: in assay [1], the Emax came out at 20%. In assay [2], the Activity worked out at 20%.
In the case of `COc1cc(N)c(Cl)cc1C(=O)OCCN1CCC(CNC(=O)CCCNS(=O)(=O)c2ccc(C)cc2)CC1`, in assay [3], the EC50 is 68 nM. For the same compound, the Ki in assay [4] was 2 nM. Moreover, the Emax in assay [1] was more than 70%. Moreover, the Activity in assay [2] is more than 50%.
For `COc1cc(N)c(Cl)cc1C(=O)OCCN1CCC(CNC(=O)CSc2ccccc2)CC1`, in assay [1], the Emax was less than 10%. The Activity in assay [2] turned out to be 30%.
For `COc1cc(N)c(Cl)cc1C(=O)OCCN1CCC(NC(=O)CCCNCCCc2ccc(CCCNCCCC(=O)NC3CCN(CCOC(=O)c4cc(Cl)c(N)cc4OC)CC3)cc2)CC1`, the result in the assay on Mus musculus [5] and with Mus musculus [8] was Active. In addition, in assay [6], the IC50 amounted to 9000 nM. Moreover, the EC50 in assay [3] turned out to be 9 nM. The same compound gave a Ki in assay [4] of 14 nM. Besides, in assay [7], the inhibition was found to be 49%. Further, in assay [1], the Emax is more than 50%. The compound further showed an Activity in assay [2] of 10%.
With `COc1cc(N)c(Cl)cc1C(=O)OCCN1CCC(CNC(=O)c2cccs2)CC1`, the Emax in assay [1] is less than 10%. Further, the Activity in assay [2] was found to be 20%.
Take `COc1cc(N)c(Cl)cc1C(=O)OCCN1CCC(NC(=O)c2ccc(C)nc2O)CC1`: the Activity in assay [2] is less than 10%.
Turning to `COc1cc(N)c(Cl)cc1C(=O)OCCN1CCC(CNC(=O)CCCc2ccccc2)CC1`, the Emax in assay [1] turned out to be 0%. In assay [2], this compound gave an Activity of 20%.
The matching figures for `COc1cc(N)c(Cl)cc1C(=O)OCCN1CCC(NC(=O)CC(C)C)CC1`: 10% and less than 10%.
The matching figures for `COc1cc(N)c(Cl)cc1C(=O)OCCN1CCC(CNC(=O)CC2CCCCC2)CC1`: less than -10% and 20%.
The matching figures for `COc1cc(N)c(Cl)cc1C(=O)OCCN1CCC(CNC(=O)CCc2ccccc2)CC1`: 20% and 20%.
For the compound `COc1cc(N)c(Cl)cc1C(=O)OCCN1CCC(NC(=O)CC2CCCCC2)CC1`, the Activity in assay [2] was less than 10%.
The same measure, in the same setting: the same measure for `COc1cc(N)c(Cl)cc1C(=O)OCCN1CCC(NC(=O)CCCCc2ccccc2)CC1`: less than 10%.
On to `COc1cc(N)c(Cl)cc1C(=O)OCCN1CCC(CNC(=O)Cc2ccc(Br)cc2)CC1`, for which the Emax in assay [1] stood at 0%. This compound also came in with an Activity in assay [2] of 40%.
The matching figures for `COc1cc(N)c(Cl)cc1C(=O)OCCN1CCC(NC(=O)CSc2ccccc2)CC1`: less than 10% and 20%.
The matching figures for `COc1cc(N)c(Cl)cc1C(=O)OCCN1CCC(NC(=O)c2ccccc2F)CC1`: 10% and 10%.
For the compound `COc1cc(N)c(Cl)cc1C(=O)OCCN1CCC(NC(=O)CCCNCCCc2ccccc2)CC1`, affinity in assay [4] was put at a Ki of 12 nM. For the same compound, the Emax in assay [1] came to 50%.
Consider `COc1cc(N)c(Cl)cc1C(=O)OCCN1CCC(CNC(=O)CCC2CCCCC2)CC1`, for which the Emax in assay [1] is more than 50%. Moreover, the Activity in assay [2] was 10%.
As to `COc1cc(N)c(Cl)cc1C(=O)OCCN1CCC(CNC(=O)Cc2ccc([N+](=O)[O-])cc2)CC1`, the Emax in assay [1] is more than 50%. In addition, the Activity in assay [2] was found to be 40%.
Regarding `COc1cc(N)c(Cl)cc1C(=O)OCCN1CCC(NC(=O)Cc2ccccc2Cl)CC1`, in assay [3], the EC50 came out at 18 nM. The affinity in assay [4] corresponds to a Ki of 5 nM. In addition, the Emax in assay [1] is more than 50%. This compound gave an Activity in assay [2] of 10%.
Regarding `COc1cc(N)c(Cl)cc1C(=O)OCCN1CCC(NC(=O)CCCNS(=O)(=O)c2ccc(C)cc2)CC1`, in assay [1], the Emax worked out at 10%. Further, in assay [2], the Activity worked out at 10%.
`COc1cc(N)c(Cl)cc1C(=O)OCCN1CCC(CNC(=O)CC(C)C)CC1`: in assay [1], the Emax stood at 40%. In assay [2], this compound showed an Activity of 20%.
`COc1cc(N)c(Cl)cc1C(=O)OCCN1CCC(NC(=O)CCC2CCCCC2)CC1` displayed an Activity in assay [2] of 0%.
On to `COc1cc(/C=C/C(=O)CC(=O)/C=C/c2ccc(O)c(OC)c2)ccc1O` [CURCUMIN], for which, in assay [6], the IC50 stood at 10000 nM. Moreover, in assay [7], the inhibition was found to be 45%.
Take `COc1cc(N)c(Cl)cc1C(=O)OCCN1CCC(NC(=O)CCCc2ccccc2)CC1`: the Emax in assay [1] is 20%. In assay [2], this compound came in with an Activity of 20%.
On to `COc1ccc(OC)c(/C=C/C(=O)NCC2CCN(CCOC(=O)c3cc(Cl)c(N)cc3OC)CC2)c1`, for which the Activity in assay [2] is 20%.
As for `COc1cc(N)c(Cl)cc1C(=O)OCCN1CCC(NC(=O)c2cccs2)CC1`, the Emax in assay [1] is less than 10%. In addition, the Activity in assay [2] was 20%.
The matching figures for `COc1cc(N)c(Cl)cc1C(=O)OCCN1CCC(NC(=O)c2ccsc2)CC1`: 20% and 10%.
As for `COc1cc(N)c(Cl)cc1C(=O)OCCN1CCC(CNC(=O)C(C)C)CC1`, the Emax in assay [1] was 10%. The same compound came in with an Activity in assay [2] of 20%.
The matching figures for `COc1cc(N)c(Cl)cc1C(=O)OCCN1CCC(NC(=O)Cc2ccc(Br)cc2)CC1`: 10% and 10%.
The matching figures for `COc1cc(N)c(Cl)cc1C(=O)OCCN1CCC(NC(=O)CCc2cccs2)CC1`: 10% and 10%.
Take `COc1cc(N)c(Cl)cc1C(=O)OCCN1CCC(CNC(=O)CCCCc2ccccc2)CC1`: the Emax in assay [1] was found to be 10%. The compound further returned an Activity in assay [2] of 10%.
For `COc1cc(N)c(Cl)cc1C(=O)OCCN1CCC(NC(=O)CCc2ccccc2)CC1`, the Emax in assay [1] is less than 10%. Moreover, the Activity in assay [2] worked out at 20%.

What is called Emax is the maximal effect, on the per cent scale that the assay sets. A word on the EC50: it is the concentration needed to bring the measured effect to its halfway point. As a reminder, the Ki is a dissociation constant, usually derived from enzyme kinetics or from competition with a known ligand. By IC50 is commonly meant the point on the concentration scale where inhibition reaches its midpoint. A word on the inhibition: it is the relative decrease from the control value, in per cent.
